From ChEMBL document CHEMBL3112573, “Design, synthesis and evaluation of acridine and fused-quinoline derivatives as potential anti-tuberculosis agents” (Eur J Med Chem, 2014) come the findings set out here.

Molecules are shown by their SMILES. In brackets after ≈: the same amount, converted by molar mass.

Holding throughout (format): functional
The subject of test [1] is Mycobacterium tuberculosis. Nature of the test: Antimicrobial activity against isoniazid-resistant Mycobacterium tuberculosis H37Rv SRI 1369 assessed as growth inhibition after 7 days by broth microdilution assay. Conditions: H37Rv SRI 1369, 168 h. The gist of the method:
(§1)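 Broth microdilution per CLSI in Middlebrook 7H9 + OADC; ten two-fold dilutions; inoculum targeted 1.0 × 10^6 CFU/mL M. tuberculosis; 37 °C, ~90% humidity, 7 days. Wells scored visually for turbidity, partial or complete clearing; MIC = lowest concentration visually inhibiting growth; percent inhibition at the MIC also recorded. Duplicates; rifampin or isoniazid positive control, medium-only and organism-only controls.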

Test [2] has as its system Mycobacterium tuberculosis. Nature of the test: Antimicrobial activity against rifampin-resistant Mycobacterium tuberculosis H37Rv SRI 1367 assessed as growth inhibition after 7 days by broth microdilution assay. Particulars: H37Rv SRI 1367, 168 h. In short, it runs like this:
as §1

In test [3] the test system is Mycobacterium tuberculosis. Briefly: Antimicrobial activity against rifampin-resistant Mycobacterium tuberculosis H37Rv SRI 1367 assessed as growth inhibition at MIC after 7 days by broth microdilution assay relative to control. The gist of the method:
as §1

Test [4] relates to Mycobacterium tuberculosis. Nature of the test: Antimicrobial activity against ofloxacin-resistant Mycobacterium tuberculosis H37Rv SRI 4000 assessed as growth inhibition after 7 days by broth microdilution assay. Particulars: H37Rv SRI 4000, 168 h. In short, it runs like this: as §1
Test [5] relates to Mycobacterium tuberculosis. Nature of the test: Antimicrobial activity against isoniazid-resistant Mycobacterium tuberculosis H37Rv SRI 1369 assessed as growth inhibition at MIC after 7 days by broth microdilution assay relative to control. In short, it runs like this:
as §1

The test system of test [6] is Mycobacterium tuberculosis. Briefly: Antimicrobial activity against ofloxacin-resistant Mycobacterium tuberculosis H37Rv SRI 4000 assessed as growth inhibition at MIC after 7 days by broth microdilution assay relative to control. In short, it runs like this:
as §1

On to `Clc1ccc2nc3c(c(-c4ccccc4)c2c1)CCC3`, for which the MIC was found to be 6.25 µg/mL (≈ 22.3 µM) in test [1], 6.25 µg/mL (≈ 22.3 µM) in test [2] and 12.5 µg/mL (≈ 44.7 µM) in test [4]. The “growth inhibition (GI)” value is reported as 83% in test [3], 69% in test [5] and 81% in test [6].

`O=[N+]([O-])c1ccc2nc3c(c(-c4ccccc4)c2c1)CCCC3`: the MIC in test [1] came to 6.25 µg/mL (≈ 20.5 µM); in test [2], 3.12 µg/mL (≈ 10.3 µM); in test [4], 3.12 µg/mL (≈ 10.3 µM). Moreover, the “growth inhibition (GI)” value in test [3] amounted to 69%; in test [5], 41%; in test [6], 50%.

With `O=[N+]([O-])c1ccc2nc3c(c(-c4ccccc4)c2c1)CCCCC3`, the MIC in test [1], in test [2] and in test [4] was 37.5 µg/mL (≈ 118 µM) throughout. Besides, the figures for the “growth inhibition (GI)” value in test [3], in test [5] and in test [6] were 72%, 52% and 70%, respectively.

Take `NNC(=O)c1ccncc1` [ISONIAZID]: the MIC in test [2] was determined as 0.02 µg/mL (≈ 0.146 µM). The “growth inhibition (GI)” value in test [3] came out at 85%.

In the case of `CO[C@H]1/C=C/O[C@@]2(C)Oc3c(C)c(O)c4c(O)c(c(/C=N/N5CCN(C)CC5)c(O)c4c3C2=O)NC(=O)/C(C)=C\C=C\[C@H](C)[C@H](O)[C@@H](C)[C@@H](O)[C@@H](C)[C@H](OC(C)=O)[C@@H]1C` [RIFAMPIN], the values for the MIC in test [1] and in test [4] were 0.02 µg/mL (≈ 0.0243 µM) and 1.56 µg/mL (≈ 1.9 µM), respectively. Besides, the figures for the “growth inhibition (GI)” value in test [5] and in test [6] were 74% and 71%, respectively.
